Laboratory results published in ChEMBL document CHEMBL1255365, “In vitro antifungal susceptibility and molecular characterization of clinical isolates of Fusarium verticillioides (F. moniliforme) and Fusarium thapsinum” (2008).
≈ marks a conversion by molar mass, not a printed value.

Tests used:
Type in all cases: functional
Fusarium verticillioides [1] = assay: Antifungal activity against Fusarium moniliforme clade 1 by microdilution method
Outline: (§1)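 Clinical isolates grown on potato dextrose agar for 7 days at 25°C. Susceptibility tested by modified NCCLS (2002) broth microdilution reference method for filamentous fungi. Final inoculum 4 × 10^3 to 5 × 10^4 conidia/ml. Final drug ranges: 64–0.12 μg/ml for fluconazole and flucytosine, 128–0.25 μg/ml for micafungin, 16–0.03 μg/ml for the other azoles, amphotericin B and terbinafine.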

[2] = Antifungal activity against Fusarium thapsinum by microdilution method; conditions: Gibberella thapsina; outline: as §1
Fusarium verticillioides [3] = assay: Antifungal activity against Fusarium moniliforme clade 3 by microdilution method; outline: as §1
Fusarium verticillioides [4] = assay: Antifungal activity against Fusarium moniliforme clade 2 by microdilution method; outline: as §1

SMILES | MIC (Fusarium verticillioides [1]) | MIC [2] | MIC (Fusarium verticillioides [3]) | MIC (Fusarium verticillioides [4])
C[C@@H]1[C@H](O)[C@@H](C)/C=C/C=C/C=C/C=C/C=C/C=C/C=C/[C@H](O[C@@H]2O[C@H](C)[C@@H](O)[C@H](N)[C@@H]2O)C[C@@H]2O[C@](O)(C[C@@H](O)C[C@@H](O)[C@H](O)CC[C@@H](O)C[C@@H](O)CC(=O)O[C@H]1C)C[C@H](O)[C@H]2C(=O)O [AMPHOTERICIN B] | 2.41 µg/mL (≈ 2.61 µM) | 2.64 µg/mL (≈ 2.86 µM) | 2 µg/mL (≈ 2.16 µM) | 2.24 µg/mL (≈ 2.42 µM)
C[C@@H](c1ncncc1F)[C@](O)(Cn1cncn1)c1ccc(F)cc1F [VORICONAZOLE] | 2 µg/mL (≈ 5.73 µM) | 2.64 µg/mL (≈ 7.56 µM) | 2 µg/mL (≈ 5.73 µM) | 2.83 µg/mL (≈ 8.1 µM)
C[C@@H](c1nc(-c2ccc(C#N)cc2)cs1)[C@](O)(Cn1cncn1)c1ccc(F)cc1F [RAVUCONAZOLE] | 1.45 µg/mL (≈ 3.31 µM) | 18.4 µg/mL (≈ 42 µM) | 4 µg/mL (≈ 9.14 µM) | 2.24 µg/mL (≈ 5.12 µM)
CN(C/C=C/C#CC(C)(C)C)Cc1cccc2ccccc12 [TERBINAFINE] | 0.21 µg/mL (≈ 0.721 µM) | 0.44 µg/mL (≈ 1.51 µM) | 0.25 µg/mL (≈ 0.858 µM) | 0.31 µg/mL (≈ 1.06 µM)
CC[C@@H]([C@H](C)O)n1ncn(-c2ccc(N3CCN(c4ccc(OC[C@@H]5CO[C@@](Cn6cncn6)(c6ccc(F)cc6F)C5)cc4)CC3)cc2)c1=O [POSACONAZOLE] | 0.79 µg/mL (≈ 1.13 µM) | > 16 µg/mL | 1 µg/mL (≈ 1.43 µM) | 0.89 µg/mL (≈ 1.27 µM)
CCC(C)n1ncn(-c2ccc(N3CCN(c4ccc(OCC5COC(Cn6cncn6)(c6ccc(Cl)cc6Cl)O5)cc4)CC3)cc2)c1=O (configuration not stated) [ITRACONAZOLE] | 12.7 µg/mL (≈ 18 µM) | > 16 µg/mL | > 16 µg/mL | > 16 µg/mL
C[C@@H](n1cnc2cc(Cl)ccc2c1=O)[C@](O)(Cn1cncn1)c1ccc(F)cc1F [ALBACONAZOLE] | 3.03 µg/mL (≈ 7.02 µM) | 18.4 µg/mL (≈ 42.6 µM) | 5.66 µg/mL (≈ 13.1 µM) | 3.56 µg/mL (≈ 8.24 µM)
CC(=O)N1CCN(c2ccc(OCC3COC(Cn4ccnc4)(c4ccc(Cl)cc4Cl)O3)cc2)CC1 (configuration not stated) [KETOCONAZOLE] | 2 µg/mL (≈ 3.76 µM) | > 16 µg/mL | 8 µg/mL (≈ 15.1 µM) | 8 µg/mL (≈ 15.1 µM)
